Experimental data taken from the M2OR odorant receptor database.

Experiments:
Conditions in all cases: stereoisomer not certain
UniProt Q8VG53 = biological target: T1, UniProt Q8VG53
T1 sequence (whole entry): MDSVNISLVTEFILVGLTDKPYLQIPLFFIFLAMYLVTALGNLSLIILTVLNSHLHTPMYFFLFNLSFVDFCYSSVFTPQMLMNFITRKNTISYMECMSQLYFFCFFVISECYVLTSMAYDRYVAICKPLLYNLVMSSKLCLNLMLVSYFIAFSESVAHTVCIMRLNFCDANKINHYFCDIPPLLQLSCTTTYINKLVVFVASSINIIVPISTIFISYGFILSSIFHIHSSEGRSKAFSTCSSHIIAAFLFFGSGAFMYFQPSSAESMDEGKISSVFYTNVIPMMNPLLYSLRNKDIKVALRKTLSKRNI
How it was run: (§1)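 Values were gathered from published papers (main text and supplementary material), with extra details requested from the original authors when needed, and checked for typos and inconsistencies. Each receptor–molecule pair is called responsive (active) if the original authors judged the measured signal statistically different from baseline, and non-responsive (inactive) otherwise. Assay methods varied by source, often transient mammalian cell-line luciferase assays. Recorded details include cell line, G-protein, co-transfected protein and tags.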

UniProt Q8VG64 = biological target: T2, UniProt Q8VG64
T2 sequence (whole entry): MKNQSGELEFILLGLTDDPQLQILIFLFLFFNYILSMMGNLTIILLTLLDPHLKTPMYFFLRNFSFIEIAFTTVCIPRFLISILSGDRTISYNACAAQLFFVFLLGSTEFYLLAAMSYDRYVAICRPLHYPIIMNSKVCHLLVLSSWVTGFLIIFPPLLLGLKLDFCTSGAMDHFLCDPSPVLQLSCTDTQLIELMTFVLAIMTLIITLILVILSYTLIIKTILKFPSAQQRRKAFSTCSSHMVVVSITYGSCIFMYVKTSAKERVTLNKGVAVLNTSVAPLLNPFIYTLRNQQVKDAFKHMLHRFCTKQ
How it was run: as §1

UniProt Q8VGB9 = biological target: T3, UniProt Q8VGB9
T3 sequence (whole entry): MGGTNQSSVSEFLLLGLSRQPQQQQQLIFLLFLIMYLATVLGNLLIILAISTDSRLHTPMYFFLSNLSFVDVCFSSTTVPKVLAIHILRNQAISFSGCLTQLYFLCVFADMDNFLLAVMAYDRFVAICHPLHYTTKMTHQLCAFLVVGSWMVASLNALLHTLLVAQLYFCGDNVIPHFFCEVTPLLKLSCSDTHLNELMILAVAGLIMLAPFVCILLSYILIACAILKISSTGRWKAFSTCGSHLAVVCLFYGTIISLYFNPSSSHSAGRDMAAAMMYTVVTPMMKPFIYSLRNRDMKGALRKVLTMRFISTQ
How it was run: as §1

UniProt Q8VGC6 = biological target: T4, UniProt Q8VGC6
T4 sequence (whole entry): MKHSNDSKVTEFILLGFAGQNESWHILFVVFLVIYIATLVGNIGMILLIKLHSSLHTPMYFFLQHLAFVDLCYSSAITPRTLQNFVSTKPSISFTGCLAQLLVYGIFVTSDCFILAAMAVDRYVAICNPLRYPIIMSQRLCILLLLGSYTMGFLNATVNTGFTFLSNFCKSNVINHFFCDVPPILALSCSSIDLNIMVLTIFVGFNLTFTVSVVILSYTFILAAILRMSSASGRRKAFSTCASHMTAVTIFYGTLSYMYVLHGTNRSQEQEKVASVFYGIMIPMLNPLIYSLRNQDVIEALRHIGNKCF
How it was run: as §1

UniProt Q8VGJ3 = biological target: T5, UniProt Q8VGJ3
T5 sequence (whole entry): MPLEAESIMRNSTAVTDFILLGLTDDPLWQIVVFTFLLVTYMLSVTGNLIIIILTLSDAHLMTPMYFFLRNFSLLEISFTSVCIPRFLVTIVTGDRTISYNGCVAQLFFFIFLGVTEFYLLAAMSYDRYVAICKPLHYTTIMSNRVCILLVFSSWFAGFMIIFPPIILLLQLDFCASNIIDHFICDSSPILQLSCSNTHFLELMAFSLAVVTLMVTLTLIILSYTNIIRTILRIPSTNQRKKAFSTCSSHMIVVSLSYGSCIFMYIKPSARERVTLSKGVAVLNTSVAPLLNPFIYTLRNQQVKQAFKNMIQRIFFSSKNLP
How it was run: as §1

UniProt Q8VG77 = biological target: T6, UniProt Q8VG77
T6 sequence (whole entry): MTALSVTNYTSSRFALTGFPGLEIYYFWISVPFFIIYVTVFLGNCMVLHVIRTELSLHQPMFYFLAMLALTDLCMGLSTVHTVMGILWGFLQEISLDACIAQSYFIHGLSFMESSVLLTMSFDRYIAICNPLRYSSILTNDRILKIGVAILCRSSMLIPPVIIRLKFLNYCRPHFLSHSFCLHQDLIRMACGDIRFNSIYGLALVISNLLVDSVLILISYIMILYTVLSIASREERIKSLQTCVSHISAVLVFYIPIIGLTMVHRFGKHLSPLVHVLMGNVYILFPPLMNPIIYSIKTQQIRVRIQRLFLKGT
How it was run: as §1

UniProt Q8VG96 = biological target: T7, UniProt Q8VG96
T7 sequence (whole entry): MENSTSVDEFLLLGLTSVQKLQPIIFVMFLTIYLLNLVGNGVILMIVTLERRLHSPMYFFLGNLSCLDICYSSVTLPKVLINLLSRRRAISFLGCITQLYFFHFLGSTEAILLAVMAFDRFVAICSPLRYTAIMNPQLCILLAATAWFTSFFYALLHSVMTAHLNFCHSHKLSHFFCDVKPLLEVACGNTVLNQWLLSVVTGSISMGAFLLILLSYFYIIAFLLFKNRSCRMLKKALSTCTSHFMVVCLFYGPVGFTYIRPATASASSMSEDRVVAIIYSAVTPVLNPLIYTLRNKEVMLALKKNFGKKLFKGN
How it was run: as §1

UniProt Q8VGD7 = biological target: T8, UniProt Q8VGD7
T8 sequence (whole entry): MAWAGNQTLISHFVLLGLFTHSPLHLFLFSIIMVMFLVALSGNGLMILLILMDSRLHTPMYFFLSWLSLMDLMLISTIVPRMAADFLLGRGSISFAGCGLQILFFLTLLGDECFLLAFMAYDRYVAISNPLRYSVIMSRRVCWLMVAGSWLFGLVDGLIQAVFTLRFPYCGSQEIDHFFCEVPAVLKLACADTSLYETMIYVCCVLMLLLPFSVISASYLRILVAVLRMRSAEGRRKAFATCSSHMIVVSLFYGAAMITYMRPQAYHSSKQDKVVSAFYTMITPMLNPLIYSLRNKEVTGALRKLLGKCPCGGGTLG
How it was run: as §1

UniProt Q8VGH1 = biological target: T9, UniProt Q8VGH1
T9 sequence (whole entry): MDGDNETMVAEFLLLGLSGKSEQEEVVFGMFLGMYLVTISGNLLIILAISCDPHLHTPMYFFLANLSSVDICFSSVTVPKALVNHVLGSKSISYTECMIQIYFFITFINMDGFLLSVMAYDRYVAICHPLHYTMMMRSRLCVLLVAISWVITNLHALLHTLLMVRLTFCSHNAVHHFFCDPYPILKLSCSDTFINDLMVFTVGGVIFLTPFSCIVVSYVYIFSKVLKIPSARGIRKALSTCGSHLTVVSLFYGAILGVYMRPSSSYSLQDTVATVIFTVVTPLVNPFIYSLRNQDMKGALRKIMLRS
How it was run: as §1

UniProt Q8VGJ1 = biological target: T10, UniProt Q8VGJ1
T10 sequence (whole entry): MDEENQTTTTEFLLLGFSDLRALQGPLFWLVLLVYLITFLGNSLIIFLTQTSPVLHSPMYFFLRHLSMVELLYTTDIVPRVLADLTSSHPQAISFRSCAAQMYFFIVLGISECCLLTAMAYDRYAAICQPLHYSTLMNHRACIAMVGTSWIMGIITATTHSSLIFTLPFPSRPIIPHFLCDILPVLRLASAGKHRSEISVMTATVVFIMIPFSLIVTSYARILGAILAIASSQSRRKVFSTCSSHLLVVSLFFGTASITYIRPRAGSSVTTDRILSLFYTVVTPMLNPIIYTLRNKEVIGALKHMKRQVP
How it was run: as §1

Measured: odorant receptor agonist call

Cc1ccc(OC(=O)Cc2ccccc2)cc1
inactive: UniProt Q8VG53 | UniProt Q8VG64 | UniProt Q8VGB9 | UniProt Q8VGC6 | UniProt Q8VGJ3

O=CC=Cc1ccccc1
inactive: UniProt Q8VG53 | UniProt Q8VG64 | UniProt Q8VGB9 | UniProt Q8VGC6 | UniProt Q8VGJ3

CCCCCCC(Br)C(=O)O (configuration not stated)
inactive: UniProt Q8VG53 | UniProt Q8VG64 | UniProt Q8VGB9 | UniProt Q8VGC6 | UniProt Q8VGJ3

CSSC
inactive: UniProt Q8VG53 | UniProt Q8VG64 | UniProt Q8VGB9 | UniProt Q8VGC6 | UniProt Q8VGJ3

C=C(C)C1CC=C(C=O)CC1 (configuration not stated)
active: UniProt Q8VGB9
inactive: UniProt Q8VG53 | UniProt Q8VG64 | UniProt Q8VGC6 | UniProt Q8VGJ3

OCc1ccc2c(c1)OCO2
inactive: UniProt Q8VG53 | UniProt Q8VG64 | UniProt Q8VGB9 | UniProt Q8VGC6 | UniProt Q8VGJ3

CCCCC(Br)C(=O)O (configuration not stated)
inactive: UniProt Q8VG53 | UniProt Q8VG64 | UniProt Q8VGB9 | UniProt Q8VGC6 | UniProt Q8VGJ3

CCC1CCC(=O)O1 (configuration not stated)
active: UniProt Q8VGC6
inactive: UniProt Q8VG77 | UniProt Q8VG96 | UniProt Q8VGD7 | UniProt Q8VGH1 | UniProt Q8VGJ1

O=c1cc(O)c2ccccc2o1
inactive: all assays above

COc1ccc(C=O)cc1
inactive: UniProt Q8VG53 | UniProt Q8VG64 | UniProt Q8VGB9 | UniProt Q8VGC6 | UniProt Q8VGJ3

O=Cc1ccccc1
active: UniProt Q8VGJ3
inactive: UniProt Q8VG53 | UniProt Q8VG64 | UniProt Q8VGB9 | UniProt Q8VGC6

Oc1ccccc1Br
inactive: UniProt Q8VG53 | UniProt Q8VG64 | UniProt Q8VGB9 | UniProt Q8VGC6 | UniProt Q8VGJ3

O=Cc1ccc2c(c1)OCO2
inactive: UniProt Q8VG53 | UniProt Q8VG64 | UniProt Q8VGB9 | UniProt Q8VGC6 | UniProt Q8VGJ3

C=CCOC(=O)Cc1ccccc1
active: UniProt Q8VGC6
inactive: all other assays above

CC(C=O)Cc1ccc2c(c1)OCO2 (configuration not stated)
inactive: UniProt Q8VG53 | UniProt Q8VG64 | UniProt Q8VGB9 | UniProt Q8VGJ3
active: UniProt Q8VGC6

C=CCc1ccccc1
inactive: UniProt Q8VG77 | UniProt Q8VG96 | UniProt Q8VGC6 | UniProt Q8VGD7 | UniProt Q8VGH1 | UniProt Q8VGJ1
